Active and inactive are the calls of the source. The calls are words filed in the database; no cut-off is given here.
Experiments:
Huh-7 [1] = assay: Decrease in p38 MAPK protein expression in human HuH7 cells transfected with pHBV1.2 at 5 ug/ml after 2 days by immunoblot method relative to control
Huh-7 [2] = assay: Decrease in NF-kB p65 protein expression in human HuH7 cells transfected with pHBV1.2 at 2.5 ug/ml after 2 days by immunoblot method relative to control; format: functional
Method in brief: (§1)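 Huh7 cells were transfected with pHBV1.2 for 2 days, then treated at 2.5, 5 or 10 μg/mL for another 2 days. Whole-cell protein was extracted with protease inhibitors. NF-κB p65/p50, phospho-p65, IKKα/β and IκBα/phospho-IκBα were detected by immunoblot. Blots are representative of three experiments.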

Huh-7 [3] = assay: Decrease in ERK1/2 protein expression in human HuH7 cells transfected with pHBV1.2 at 2.5 to 10 ug/ml after 2 days by immunoblot method
Huh-7 [4] = assay: Decrease in p38 MAPK protein expression in human HuH7 cells transfected with pHBV1.2 at 10 ug/ml after 2 days by immunoblot method relative to control
Huh-7 [5] = assay: Decrease in IKKbeta protein expression in human HuH7 cells transfected with pHBV1.2 at 10 ug/ml after 2 days by immunoblot method relative to control; format: functional
Method in brief: as §1

Huh-7 [6] = assay: Decrease in IKBalpha protein expression in human HuH7 cells transfected with pHBV1.2 at 2.5 ug/ml after 2 days by immunoblot method relative to control; format: functional
Method in brief: as §1

[7] = Antiviral activity against Hepatitis B virus in human HepG2.2.15 cells assessed as inhibition of HBsAg secretion by EIA
[8] = biological target: Transcription factor p65 (Homo sapiens) (UniProt Q04206); assay: Decrease in NF-kB p65 phosphorylation in human HuH7 cells transfected with pHBV1.2 at 10 ug/ml after 2 days by immunoblot method relative to control; format: cell-based
Sequence of Transcription factor p65 (Homo sapiens) (Q04206 whole entry): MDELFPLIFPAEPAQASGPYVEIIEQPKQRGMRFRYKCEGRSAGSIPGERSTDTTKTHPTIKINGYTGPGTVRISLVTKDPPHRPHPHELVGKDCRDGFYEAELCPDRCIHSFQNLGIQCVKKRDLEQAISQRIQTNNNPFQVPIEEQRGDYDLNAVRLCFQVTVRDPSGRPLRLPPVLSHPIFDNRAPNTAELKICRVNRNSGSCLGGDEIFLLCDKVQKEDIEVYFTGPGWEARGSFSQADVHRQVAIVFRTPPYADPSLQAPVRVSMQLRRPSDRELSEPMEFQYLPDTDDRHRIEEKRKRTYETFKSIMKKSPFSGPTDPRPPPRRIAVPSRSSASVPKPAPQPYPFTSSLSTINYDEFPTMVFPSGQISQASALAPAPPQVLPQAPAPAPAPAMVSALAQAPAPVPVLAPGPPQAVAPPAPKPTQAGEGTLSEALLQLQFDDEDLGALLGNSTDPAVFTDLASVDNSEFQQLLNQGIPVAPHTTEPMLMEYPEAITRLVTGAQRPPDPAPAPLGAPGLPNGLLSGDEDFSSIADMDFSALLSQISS
Method in brief: as §1

Hepatitis B virus = assay: Decrease in HBV core promoter activity infected in human HuH7 cells cotransfected with pHBV1.2 at 10 ug/ml after 24 hrs by luciferase reporter gene assay; format: cell-based
Method in brief: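 Huh7 cells were seeded for 24 h, then cotransfected with pHBV1.2, pRLSV40 and a pGL4.17-based Core (nt 1636-1851), S (nt 3114-220), PreS (nt 2438-2855) or X (nt 1071-1357) promoter-luciferase construct for 24 h. Cells were then treated at 10 μg/mL for 24 h and lysates were assayed for luciferase. Mean ± SD, n = 3.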

[9] = tested on: Hepatitis B virus subtype adw2; assay: Antiviral activity against Hepatitis B virus subtype adw2 infected in human HuH7 cells assessed as reduction in SHBs level at 2.5 to 10 ug/ml after 2 days by immunoblot method; format: functional, cell-based
Method in brief: (§2)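 Huh7 cells were transfected with pHBV1.2 (1.2-fold HBV adw2 genome) for 2 days, then exposed to 2.5, 5 or 10 μg/mL for another 2 days. Whole-cell protein was extracted with protease inhibitors. SHBs, HBcAg and HBx were detected by immunoblot, with α-tubulin for comparison.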

[10] = Antiviral activity against Hepatitis B virus subtype adw2 infected in human HuH7 cells assessed as reduction in HBx level at 10 ug/ml after 2 days by immunoblot method relative to control; format: functional
Method in brief: as §2

Huh-7 [11] = assay: Decrease in SAPK/JNK protein expression in human HuH7 cells transfected with pHBV1.2 at 2.5 to 10 ug/ml after 2 days by immunoblot method
[12] = biological target: T1, NF-kappa-B inhibitor alpha (Homo sapiens) (UniProt P25963); assay: Decrease in IKBalpha phosphorylation in human HuH7 cells transfected with pHBV1.2 at 2.5 ug/ml after 2 days by immunoblot method relative to control; format: cell-based
T1 sequence (whole entry): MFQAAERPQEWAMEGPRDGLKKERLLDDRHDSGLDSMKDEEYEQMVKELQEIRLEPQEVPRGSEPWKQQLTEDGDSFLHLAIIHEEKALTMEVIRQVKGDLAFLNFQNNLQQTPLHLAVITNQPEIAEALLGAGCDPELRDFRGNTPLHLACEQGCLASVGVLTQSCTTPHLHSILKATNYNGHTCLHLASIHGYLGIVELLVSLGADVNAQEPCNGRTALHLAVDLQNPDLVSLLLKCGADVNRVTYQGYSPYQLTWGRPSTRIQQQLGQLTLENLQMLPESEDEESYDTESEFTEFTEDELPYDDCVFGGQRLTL
Method in brief: as §1

Huh-7 [13] = assay: Decrease in IKKbeta protein expression in human HuH7 cells transfected with pHBV1.2 at 2.5 ug/ml after 2 days by immunoblot method relative to control; format: functional
Method in brief: as §1

Huh-7 [14] = assay: Effect on p38 MAPK protein expression in human HuH7 cells transfected with pHBV1.2 at 2.5 ug/ml after 2 days by immunoblot method relative to control
[15] = tested on: Hepatitis B virus subtype adw2; assay: Antiviral activity against Hepatitis B virus subtype adw2 infected in human HuH7 cells assessed as inhibition of viral DNA replication at 10 ug/ml cotreated with MAPK activator anisomycin after 2 days by RT-PCR method; format: functional, cell-based
Method in brief: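 Huh7 cells were cotransfected with pHBV1.2 and, where stated, 0.5 or 2.5 μg pCMV-p65 (or empty vector) for 2 days, then treated at 10 μg/mL for 2 days. In separate wells, HBV-expressing cells received 10 μg/mL with or without anisomycin (10 μM) for 2 days. Secreted viral particles were kit-isolated and HBV DNA was measured by real-time PCR, n = 3.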

[16] = biological target: T1, NF-kappa-B inhibitor alpha (Homo sapiens); assay: Decrease in IKBalpha phosphorylation in human HuH7 cells transfected with pHBV1.2 at 10 ug/ml after 2 days by immunoblot method relative to control; format: cell-based
Method in brief: as §1

Homo sapiens = species on record: Homo sapiens; assay: Decrease in SAPK/JNK phosphorylation in human HuH7 cells transfected with pHBV1.2 at 2.5 to 10 ug/ml after 2 days by immunoblot method
[17] = Selectivity index, ratio of TC50 for human HepG2.2.15 cells to IC50 for Hepatitis B virus subtype adw2 infected in human HepG2.2.15 cells assessed as inhibition of HBeAg secretion
[18] = Selectivity index, ratio of TC50 for human HepG2.2.15 cells to IC50 for Hepatitis B virus subtype adw2 infected in human HuH7 cells assessed as inhibition of viral DNA replication
[19] = Antiviral activity against Hepatitis B virus subtype adw2 infected in human HuH7 cells assessed as reduction in HBx level at 5 ug/ml after 2 days by immunoblot method relative to control; format: functional
Method in brief: as §2

Q: For `C=C1C[C@@]23CC[C@H]4[C@@](C)(CCC[C@@]4(C)NC(=O)NCCCC)[C@@H]2CC[C@]1(O)C3`, which “fold change (FC)” value (Huh-7 [1]) is on record?
A: 0.98

Q: What about the “fold change (FC)” value (Huh-7 [2]) of the same compound?
A: 0.89

Q: What about the Activity (Huh-7 [3]) of the same compound?
A: Active

Q: What about the “fold change (FC)” value (Huh-7 [4]) of the same compound?
A: 0.33

Q: And the “fold change (FC)” value (Huh-7 [5])?
A: 0.33

Q: What about the “fold change (FC)” value (Huh-7 [6]) of the same compound?
A: 0.97

Q: And the IC50 [7]?
A: 23.5 µM

Q: What about the fold change (FC) [8] of the same compound?
A: 0.23

Q: What about the Activity (Hepatitis B virus) of the same compound?
A: Active

Q: And the Activity [9]?
A: Active

Q: And the “fold change (FC)” value [10]?
A: 0.15

Q: What about the Activity (Huh-7 [11]) of the same compound?
A: Active

Q: And the fold change (FC) [12]?
A: 0.97

Q: And the “fold change (FC)” value (Huh-7 [13])?
A: 0.99

Q: What about the “fold change (FC)” value (Huh-7 [14]) of the same compound?
A: 1.01

Q: What about the inhibition [15] of the same compound?
A: inactive

Q: And the fold change (FC) [16]?
A: 0.25

Q: What about the Activity (Homo sapiens) of the same compound?
A: Active

Q: And the selectivity ratio [17]?
A: 47.7

Q: What about the selectivity ratio [18] of the same compound?
A: 57.7

Q: And the “fold change (FC)” value [19]?
A: 0.87

Source: ChEMBL document CHEMBL3997773, “Synthesis of C-4-Substituted Steviol Derivatives and Their Inhibitory Effects against Hepatitis B Virus” (J Nat Prod, 2016)
